One data set concerns HIV-1. As to conditions: MT-2 cell culture.
Data set [1] is classed as physicochemical. As to conditions: reaction at 37°C, gel apparatus up to 55°C. The essentials:
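Stability inferred from a single-turnover incorporation time course using HIV-1 RT (250 nM) and D23/D36 primer/template (50 nM). The test triphosphate (150 μM) and a dTTP reference (100 μM) were run in parallel at 37°C and sampled at 0, 30 s, 5, 10, 30 and 60 min. Products were resolved on denaturing acrylamide gel (apparatus up to 55°C), comparing band mobility.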

Regarding `CC(C)=CCN1Cc2c(OCCOCCOCCOCCOC(=O)CCc3cn([C@H]4C=C[C@@H](CO)O4)c(=O)[nH]c3=O)ccc3[nH]c(=S)n(c23)C[C@@H]1C` [Compound 16a], the “Antiviral activity in cell culture (in words)” value in the data set on HIV-1 is recorded as “most inhibitory”.

Consider `Cc1cc(C#CCOCCOCCOCCOCCOCC#Cc2cn([C@H]3C=C[C@@H](COP(=O)(O)OP(=O)(O)OP(=O)(O)O)O3)c(=O)[nH]c2=O)cc(C)c1Oc1ccnc(Nc2ccc(C#N)cc2)n1` [d4TTP-4PEG-TMC], for which the “Stability (in words)” value in data set [1] is given as “increased compound stability”.

For the origin of these results see publication PMC3580853 (Bioorganic & medicinal chemistry letters, 2012).
